Screening results (PubChem)
Compounds with a hit are over-represented: about 3.5% of the library has one in this group of screens.
RGS4 block – inhibitors of human RGS4; HEK293 M3R/RGS4 inducible, Fluo-4 calcium flux; active compounds read high; triggered by carbachol at its EC20; AID 463165; actives 0.45% (n = 310,000); P49798; B-score at 10 µM;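 active = B-score, a plate-corrected calcium signal, over three deviations above library mean, with baseline fluorescence within five deviations of library mean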;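 also: RGS4 expression induced by doxycycline in cells with stable M3 receptor; B-score is computed from the integrated fluorescence ratio over baseline after carbachol; higher B-score means a larger calcium signal and so more RGS4 inhibition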
Target sequence (P49798 whole entry, looked up): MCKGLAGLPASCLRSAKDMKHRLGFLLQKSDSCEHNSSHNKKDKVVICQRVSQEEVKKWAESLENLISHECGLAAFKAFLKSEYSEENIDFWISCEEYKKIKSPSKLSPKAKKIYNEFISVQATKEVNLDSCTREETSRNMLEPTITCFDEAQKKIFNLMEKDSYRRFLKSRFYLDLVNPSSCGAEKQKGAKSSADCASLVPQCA
MrgX1 allo act – human MrgX1 positive allosteric modulation, primary screen. MrgX1-HEK293, Fluo-4 calcium flux, FDSS; active compounds read high. actives 0.63% (n = 310,000). Q96LB2. AID 588675. B-score at 10 µM;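 active = plate-corrected calcium response at least 3 library SD above typical, normal starting fluorescence, not activating the receptor alone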;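 also: compound read alongside a low EC10 to EC30 dose of BAM8-22 agonist; peak minus trough fluorescence over baseline measured at the second addition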
Target sequence (Q96LB2 whole entry, looked up): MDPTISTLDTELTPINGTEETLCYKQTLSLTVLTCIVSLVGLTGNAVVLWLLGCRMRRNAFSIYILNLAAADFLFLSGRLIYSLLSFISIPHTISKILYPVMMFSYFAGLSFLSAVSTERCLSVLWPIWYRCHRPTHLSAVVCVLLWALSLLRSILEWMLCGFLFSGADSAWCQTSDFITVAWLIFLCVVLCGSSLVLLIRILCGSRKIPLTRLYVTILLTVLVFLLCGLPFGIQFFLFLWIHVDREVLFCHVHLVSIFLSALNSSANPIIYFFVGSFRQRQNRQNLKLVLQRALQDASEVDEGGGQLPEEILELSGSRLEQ
RGS4 pot – potentiators or activators of RGS4; HEK293 M3R/inducible RGS4, carbachol calcium flux Fluo4; active compounds read low; B-score at 10 µM; actives 0.92% (n = 310,000);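 active = B-score of the integrated calcium signal more than 4 SD below the library mean, with starting fluorescence not abnormally high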;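 also: negative B-score means reduced calcium response which marks RGS4 activation or potentiation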
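Test system: HEK293 cells with stable M3R and inducible RGS4; also added: carbachol at ECmax as muscarinic agonist stimulus; schedule: dye loading 30 min 37 °C, buffer rest 30 min RT; technique: kinetic calcium fluorescence imaging with Fluo4-AM dye, 2 µM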
MrgX1 antagonist – antagonists of human MrgX1 receptor. MRGX1-HEK293 calcium flux, Fluo-4, BAM8-22 antagonism; active compounds read low. B-score at 10 µM. Q96LB2. actives 1.3% (n = 310,000);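 active = calcium-response B-score plate-corrected more than 3 library SD below zero, starting fluorescence within 5 deviations, no agonist response on first addition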;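 also: peak minus trough fluorescence over baseline after final BAM8-22 challenge near maximal dose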
MrgX1 agonist – human MrgX1 receptor agonism, primary screen | Q96LB2 | actives 0.44% (n = 310,000) | B-score at 10 µM | MrgX1-HEK293 cells, Fluo-4 calcium fluorescence, agonist mode; active compounds read high;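 active = calcium response B-score plate-corrected fluorescence ratio at least 3 library SD, with starting fluorescence B-score inside 5 SD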
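Assay system: stable human MrgX1 HEK293 cell line. Quantity: 15,000 cells per well. Schedule: cells plated overnight, dye loaded 0.5 h 37 °C, 0.5 h room temperature. Detection: Fluo-4 NW calcium-flux fluorescence, kinetic read. Read-out basis: peak-minus-minimum fluorescence over baseline, converted to B scores. Control set: positive and negative control wells on each plate.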
Hits are given with their value; 0 = inactive; - = not tested or not shown.

SMILES	RGS4 block	MrgX1 allo act	RGS4 pot	MrgX1 antagonist	MrgX1 agonist
CC1CCCN(CCOCCOc2ccc(Br)cc2Cl)C1 (stereo not drawn)	0	0	-7.45	0	0
COc1ccc2c(c1)CC(C(=O)Nc1ccc(Cl)cc1)/C(=N/O)O2 (stereo not drawn)	0	0	0	0	0
Cc1ccc(CNC(=O)C(C)C2Sc3ccccc3NC2=O)cc1 (stereo not drawn)	0	0	0	0	0
COc1ccc(C(=O)NNC(=O)Cc2ccc(Cl)cc2)cc1	0	0	0	0	0
COCC(=O)N(Cc1cc2ccc(C)cc2[nH]c1=O)c1ccc(C)cc1C	0	0	0	0	0
Cc1ccc(NC(=S)NC(=O)c2cncc(Br)c2)cc1Cl	0	0	0	0	0
CCOC(=O)c1csc(NC(=O)CN2CCCCC2)n1	0	0	0	0	0
O=C(Nc1ccccc1)C1=C[C@H](c2ccccc2)C[C@H](OCc2ccc(CO)cc2)O1	0	7.3	0	0	0
COC(=O)c1cc(NS(=O)(=O)c2ccc(NC(C)=O)cc2)ccc1Cl	0	0	0	0	0
COc1ccccc1NS(=O)(=O)c1ccc(C)c(C(=O)NCCCN2CCCC2=O)c1	0	0	0	-9.11	0
COc1cccc(C(=O)NNC(=O)Cc2ccc(Cl)cc2)c1	0	0	0	-6.99	0
Cc1oc(-c2ccccc2F)nc1CS(=O)(=O)CC(=O)NC1CCCC1	0	0	0	0	0
COc1cccc(C2NC(=O)N(CCCC(=O)O)C(C)=C2C(=O)OCc2ccccc2)c1 (stereo not drawn)	0	0	0	0	0
COc1ccc(OC)c(S(=O)(=O)N2CCCC(C(=O)NCc3ccncc3)C2)c1 (stereo not drawn)	0	0	0	0	0
CCCC(=O)NC1=C(C#N)C2(CCCC2)Cc2ccccc21	0	0	0	0	0
CC(C)NC(=O)c1sc(=S)n2c1[nH]c(=O)c1ccc(C(=O)NCCc3ccc(Cl)cc3)cc12	0	0	-8.2	-5.9	0
Cc1cc(C)n2c(SCC(=O)Nc3ccc(F)cc3F)nnc2n1	0	0	0	0	0
COc1ccc(O)c(/C=C2/SC(=S)N(Cc3ccccc3)C2=O)c1	0	0	0	-5.1	0
Cc1ccc([C@@H]2CC=C(C(=O)O)[C@H](c3ccccc3F)N2S(=O)(=O)c2ccc(C)cc2)cc1	-	8.9	-	0	0
CCN1C(=S)SC(=O)C1=C1C=C(C)N(CCO)C(C)=C1	0	0	0	0	38
CCCc1sc(N)nc1-c1ccc(Cl)cc1	0	0	-7.4	0	0
Cc1cc(C)c(-c2csc(NC(=O)c3cc([N+](=O)[O-])ccc3N3CCOCC3)n2)c(C)c1	0	0	-7.9	0	0
CCn1c(=NC(=O)c2ccc(S(=O)(=O)N(C)C)cc2)sc2cccc(OC)c21	0	0	-7.2	0	0
CSc1ccc(/C=C2\C(=N)N3N=C(CC(=O)N4CCOCC4)SC3=NC2=O)cc1	0	11	0	0	0
C/C(=N\NC(=S)NCCc1ccccc1)c1ccc(O)cc1O	0	0	0	0	0
SMILES	RGS4 block	MrgX1 allo act	RGS4 pot	MrgX1 antagonist	MrgX1 agonist
Cc1nn(C)cc1C(C(=O)NC1CCCCC1)N(C(=O)Cc1cccs1)c1ccc(C(C)C)cc1 (stereo not drawn)	0	0	0	0	27
CC(C)OC(=O)c1c2nc3ccccc3nc2n2c1[nH]c(=O)c1ccccc12	0	0	0	0	31.8
CCCCN1C(=O)/C(=C/C=C2\N(C)c3ccccc3C2(C)C)SC1=S	0	0	0	-15	0
CC(=O)NNC(=S)NC(=O)C(c1ccccc1)c1ccccc1	0	0	0	0	34.6
Cc1cccc(N2CCN(C(=O)c3ccc(-n4cncn4)c([N+](=O)[O-])c3)CC2)c1C	0	0	0	-4.89	0
CN(C)c1ccc(/C=C2\SC(=S)N(Nc3ncc(C(F)(F)F)cc3Cl)C2=O)cc1	0	13.2	0	0	0
COC(=O)c1ccccc1NC(=S)NC(=O)c1ccccc1	0	0	0	0	0
CCOC(=O)c1ccc(CNCc2ccc(Br)cc2)cc1	0	0	0	0	0
OCC1(Cc2ccccc2)CCCN(Cc2ccc(-c3ccco3)cc2)C1 (stereo not drawn)	0	0	0	0	0
CCOC(=O)c1c(NC(=O)COC(=O)CC(NC(C)=O)c2ccccc2)sc(C(=O)NC)c1C (stereo not drawn)	0	0	0	-4.8	0
COC(=O)CSc1nc(N)c(C#N)c(-c2ccco2)c1C#N	0	0	0	0	0
CC1C(=O)N2CCCc3cc(S(=O)(=O)N4CCC(C(N)=O)CC4)cc1c32 (stereo not drawn)	0	0	0	0	0
COc1cc2ccccc2cc1C(=O)Nc1ccccc1N1CCCC1	0	0	-7.3	0	0
CC1(C)CC2=C(CO1)C(=S)NC(c1ccccc1)N2CC1CCCO1 (stereo not drawn)	0	0	0	0	0
Nc1ccc(-c2nc3ccccc3o2)cc1	0	0	0	0	0
CCCc1cnc(NCCNCC(O)COc2ccc(Cl)c(Cl)c2)nc1 (stereo not drawn)	0	0	0	0	0
Cc1c(CCOC(=O)c2cc([N+](=O)[O-])cc([N+](=O)[O-])c2)sc[n+]1CC(=O)c1ccccc1	0	0	0	0	0
CCCn1nc([N+](=O)[O-])c(C(C#N)c2nc3ccccc3s2)c(Cl)c1=O (stereo not drawn)	0	0	0	0	28.9
Cc1oc(-c2ccc(Cl)cc2)nc1CS(=O)CC(=O)NCc1ccc2c(c1)OCO2 (stereo not drawn)	0	0	0	-4.9	0
CCn1c(=O)c(C(=O)Nn2c(C)nc3ccccc3c2=O)c(O)c2ccccc21	0	0	0	0	0
Cc1ccccc1NC(=O)/C(=C/c1ccccc1)c1ccccc1	0	8.1	0	0	0
O=C(O)C1=CC[C@@H](c2ccc(Cl)cc2)N(S(=O)(=O)c2ccc(Cl)cc2)[C@H]1c1ccc(F)cc1	-	8.3	-	0	0
Cc1cccc(C)c1N/C=C/c1onc(C)c1[N+](=O)[O-]	0	0	0	0	0
COc1ccc(C)cc1Nc1n[n+](-c2ccccc2)c(-c2cc([N+](=O)[O-])cc(OC)c2O)s1	0	0	0	-6	0
CC1CCN(c2ccccc2NC(=O)c2cc3ccccc3o2)CC1	0	0	-7.41	0	0
CCOC(=O)c1c(C)[nH]c(C(=O)N2CCCC(C(=O)c3ccccc3OC)C2)c1C (stereo not drawn)	0	27.2	0	0	0
O=C(Nc1ccc(Cl)cc1)Nc1ccc(N2CCCC2)c(S(=O)(=O)Nc2ccccc2Cl)c1	0	0	0	-5.98	0
